Hits are enriched below; roughly 4.3% of the tested compounds scored in any of these assays.
Beta2AR agonist: beta2AR agonists driving receptor internalization, primary screen, cell-based, FAP fluorogen, flow cytometry; 340,000 tested, 0.43% active; response, % (no concentration beside the values); Am2.2-beta2AR cells; Beta-2 adrenergic receptor (Homo sapiens), P07550;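 active = response above a set limit, near 3 SD of response in nonfluorescent compounds, cut at about 42% in these data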
Target sequence (P07550 whole entry, looked up): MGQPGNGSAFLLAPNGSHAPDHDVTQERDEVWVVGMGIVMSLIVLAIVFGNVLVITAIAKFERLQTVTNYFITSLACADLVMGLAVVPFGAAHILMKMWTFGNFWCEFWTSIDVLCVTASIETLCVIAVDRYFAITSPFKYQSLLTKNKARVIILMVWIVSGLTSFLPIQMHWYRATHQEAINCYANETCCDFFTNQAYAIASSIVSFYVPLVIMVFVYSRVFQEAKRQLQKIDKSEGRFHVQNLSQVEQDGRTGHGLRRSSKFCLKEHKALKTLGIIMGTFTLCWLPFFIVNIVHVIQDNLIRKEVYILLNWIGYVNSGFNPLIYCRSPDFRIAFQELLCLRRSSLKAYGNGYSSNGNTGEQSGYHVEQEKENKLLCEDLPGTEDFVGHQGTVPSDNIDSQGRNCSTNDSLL
MC4R ag barr: MC4R agonists recruiting beta-arrestin, primary screen, cell-based, luminescence, agonist arm of biased-ligand search. U2OS MC4R beta-arrestin complementation; percent of melanotan II response, DMSO zero. activation, % at 8.9 µM. 360,000 tested, 0.98% active. Melanocortin receptor 4 (Homo sapiens), P32245;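 active = activation above a per-plate cutoff, the mean activation of sample wells on that plate plus 3 SD, cut at about 8% in these data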
Target sequence (P32245 whole entry, looked up): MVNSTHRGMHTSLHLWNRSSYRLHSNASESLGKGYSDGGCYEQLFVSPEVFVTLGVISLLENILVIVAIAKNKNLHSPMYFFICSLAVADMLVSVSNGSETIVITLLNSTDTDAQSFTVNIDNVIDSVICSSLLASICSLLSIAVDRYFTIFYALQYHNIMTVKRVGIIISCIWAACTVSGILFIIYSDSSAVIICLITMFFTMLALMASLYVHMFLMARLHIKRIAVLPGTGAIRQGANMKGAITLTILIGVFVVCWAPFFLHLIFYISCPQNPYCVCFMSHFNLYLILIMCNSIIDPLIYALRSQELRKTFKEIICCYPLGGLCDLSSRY
m5-HT2A agonist: mouse Htr2a agonists via beta-arrestin recruitment, primary screen, cell-based, luminescence. 5-hydroxytryptamine receptor 2A (Mus musculus), P35363. CHO-K1 mHTR2A beta-arrestin complementation; percent of 30 µM serotonin response. activation, % at 7.6 µM. 360,000 tested, 0.66% active. AID 624169, 2012;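 active = activation above a run cutoff, the mean activation of all tested compounds plus 3 SD, cut at about 14% in these data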
TAAR1 antag: human TAAR1 antagonists, primary screen, Fluo-8 calcium fluorescence, CHO RD-HGA16 cells; Trace amine-associated receptor 1 (Homo sapiens), Q96RJ0; antagonist; inhibition, % at 3 µM; 360,000 tested, 1.5% active; AID 624466, 2012;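 active = inhibition above a per-plate cutoff, the mean inhibition of test compounds on that plate plus 3 SD, cut at about 49% in these data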
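Material: RD-HGA16 CHO cells with stable hTAAR1 and Gα16; Dosing: single nominal final test compound concentration of 3 µM; Schedule: seeding 17-24 h prior, 75-min 37 °C, 30-min RT dye loading; Detection: kinetic Fluo-8 calcium fluorescence measurement; Measure: % inhibition from peak post-agonist over basal fluorescence ratio; Benchmarks: vehicle and agonist controls.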
TAAR1 ag: human TAAR1 agonists, primary screen, Fluo-8 calcium fluorescence, CHO RD-HGA16 cells; vehicle wells 0%, saturating PEA agonist 100%; 360,000 tested, 0.99% active; Trace amine-associated receptor 1 (Homo sapiens), Q96RJ0; AID 624467, 2012; activation, % at 3 µM;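 active = activation above the mean activation of all test compounds in the run plus 3 SD, cut at about 38% in these data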
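Assay system – CHO-derived RD-HGA16 cells with stable Gα16 and human TAAR1 · Compound dosing – one-point dosing at 3 µM (nominal) · Incubation – 17-24 h seeding, 75 min 37 °C dye, 30 min RT · Measured by – kinetic Fluo-8 calcium fluorescence · Control set – DMSO vehicle as 0%, PEA at EC100 as 100% · Repeats – single well for each compound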
MC4R antag cAMP: MC4R antagonists of cAMP signaling, primary screen, cell-based, TR-FRET, antagonist arm of biased-ligand search. MC4R-expressing cells, MTII-stimulated cAMP, LANCE TR-FRET. inhibition, % at 6.5 µM. 360,000 tested, 0.48% active;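 active = inhibition above its plate's cutoff, the mean of tested wells on that plate plus 3 SD, cut at about 29% in these data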
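Material: human MC4R-expressing U2OS cells. Probe or stimulus: Melanotan II challenge. Dosing: 6.5 µM single dose. Times: 30-min compound, 1-h challenge, 1-h detection, room temperature. Technique: TR-FRET with Eu-cAMP and labeled anti-cAMP, 671 nm. Replication: singlicate.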
MC4R barr conf: MC4R beta-arrestin agonists, retest, confirmation, cell-based, luminescence, U2OS | shares compounds with MC4R ag barr | U2OS MC4R beta-arrestin recruitment; scaled DMSO 0%, Melanotan II 100% | activation, % at 8.9 µM | 2,400 tested, 31% active;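 active = mean activation across replicates above the hit cutoff set in the earlier primary screen, cut at about 8% in these data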
MOR-DOR barr ag: agonists of MOR-DOR heterodimerization, counter-screen for MC4R biased agonist project, cell-based, luminescence. shares compounds with MC4R ag barr. U2OS PathHunter beta-arrestin, beta-gal luminescence; percent of deltorphin B response, DMSO zero. activation, % at 9.2 µM. 2,400 tested, 5.8% active;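 active = mean activation across replicates exceeds the hit threshold derived in the earlier primary screen, cut at about 18% in these data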
Each line names hits and unclear results; the compound was inactive in the other large screens (follow-up assays come after a bar, where shown).

O=C(NC1CCCC1)C1C(c2ccc(C(F)(F)F)cc2)=Nc2ccccc2N1C(=O)c1cc2ccccc2[nH]1 (centres undefined)	none (no result: Beta2AR agonist, MC4R ag barr, MC4R antag cAMP)
COc1ccccc1N=c1oc2c(OC)cccc2cc1C(=O)NCc1ccco1	MC4R ag barr 24 (no result: TAAR1 antag, TAAR1 ag) | MC4R barr conf inactive | MOR-DOR barr ag 25
CCOC(=O)c1cc(NC(=O)c2ccc(C)cc2)c(=O)oc1-c1ccccc1	MC4R ag barr 11.2 | MC4R barr conf inactive | MOR-DOR barr ag inactive
Cc1nc(-c2ccc(S(=O)(=O)Nc3ccc(Br)cc3F)cc2)co1	none
COc1ccc2oc(C(=O)OCC(=O)Nc3ccccc3OC)c(C)c2c1	MC4R ag barr 13.8 (no result: TAAR1 antag, TAAR1 ag) | MC4R barr conf inactive | MOR-DOR barr ag inactive
CS(=O)(=O)N(Cc1ccc(Cl)cc1)c1ccc(C(=O)NCCC2=CCCCC2)cc1	MC4R ag barr 12.8 | MC4R barr conf inactive | MOR-DOR barr ag inactive
O=[N+]([O-])c1ccc(S(=O)(=O)Nc2ccc(-c3ccccc3)cc2)cc1	MC4R ag barr 14.6 (no result: Beta2AR agonist) | MC4R barr conf inactive | MOR-DOR barr ag inactive
Clc1cccc(-c2cc3nc(NCCOc4ccccc4)ccn3n2)c1	MC4R ag barr 10.6 (no result: Beta2AR agonist) | MC4R barr conf inactive | MOR-DOR barr ag inactive
O=C(Nc1ccccc1OC(F)F)c1oc2ccccc2c1COc1ccccc1	MC4R ag barr 27 | MC4R barr conf 14 | MOR-DOR barr ag inactive
Cc1ccc(-c2csc(NC(=O)CSc3nnc4c(n3)[nH]c3ccccc34)n2)cc1	MC4R ag barr 16 | MC4R barr conf inactive | MOR-DOR barr ag inactive
O=C(COC(=O)c1ccccc1Nc1ccccc1)Nc1ccccc1	MC4R ag barr 15 | MC4R barr conf inactive | MOR-DOR barr ag inactive
C=CCc1cccc(/C=N/NC(=O)CCCNc2ccc(C)cc2)c1O	MC4R ag barr 15.7 | MC4R barr conf inactive | MOR-DOR barr ag inactive
COc1cccc(-c2cnc3c(NC=O)cc(-c4ccc(N(C)C)cc4)cn23)c1	MC4R ag barr 15 (no result: Beta2AR agonist) | MC4R barr conf inactive | MOR-DOR barr ag inactive
CN1C(=O)c2cccc3c(Cl)ccc(c23)C1=O	none
CCC(=O)N(c1nnc(SC(C)C(=O)Nc2ccc(N3CCOCC3)cc2)s1)C1CC1 (centres undefined)	none (no result: Beta2AR agonist)
C=CCc1cc(/C=N\NC(=O)CSc2nnc(CCCc3ccc(OC)c(C)c3)o2)cc(OC)c1O	MC4R ag barr 22.8 | MC4R barr conf inactive | MOR-DOR barr ag inactive
CCN(Cc1ccc2c(c1)OCO2)C(=O)CSc1ncnc2sccc12	none
Cc1ccc(NC(=O)Nc2ccon2)cc1Cl	none
COc1ccc(C(=O)N[C@H](C(=O)OCCCOC(=O)[C@@H](NC(=O)c2ccc(OC)cc2)C(C)C)C(C)C)cc1	none
CCc1ccc(-c2nnn(CC(=O)N(C3CCCC3)C3CCS(=O)(=O)C3)n2)cc1 (centres undefined)	none
Nc1ccn([C@@H]2O[C@H](C(=O)N3CCN(CCO)CC3)[C@@H](O)[C@H]2O)c(=O)n1	none (no result: Beta2AR agonist, MC4R ag barr, m5-HT2A agonist, MC4R antag cAMP)
CCOC(=O)c1c(N)sc(C(O)(C(F)(F)F)C(F)(F)F)c1-c1ccc(F)cc1	MC4R ag barr 11.1 | MC4R barr conf inactive | MOR-DOR barr ag inactive
CCC(C)Sc1ccc(-c2nc3ccc(C)cn3c2NC2CCCCC2)cc1 (centres undefined)	none (no result: MC4R ag barr, m5-HT2A agonist, TAAR1 antag, TAAR1 ag, MC4R antag cAMP)
COc1ccc(CCCc2nnc(SCC(=O)N/N=C\c3ccc(O)c(OC)c3)o2)cc1C	none
O=C(NCC1CCCO1)C(c1cccs1)N(C(=O)Cn1nnc(-c2cccs2)n1)C1CCCC1 (centres undefined)	none
COc1ccc(OCC(=O)Nc2ccc(NC(=O)c3cccs3)c(OC)c2)cc1	none
CC(C)(O)c1[nH]c2ccc(C(F)(F)F)cc2c1C(C)(C)O	none
COc1ccc(NC(=O)CN(C)C(=O)Cc2ccc3c(c2)CCC3)cc1	none
Cc1nc(C(=O)N2CCC(n3nccc3NC(=O)Nc3ccccc3Cl)CC2)cs1	none
CN(CC(=O)Nc1ccccc1C(F)(F)F)C(=O)CN1C(=O)C2CCCCC2C1=O (centres undefined)	none
COC(=O)c1nccnc1C(=O)Nc1ccccc1N1CCOCC1	none
Cc1cc(NC(=O)c2cccc(COc3ccc(Br)cc3)c2)no1	MC4R ag barr 11.8 | MC4R barr conf 12.0 | MOR-DOR barr ag inactive
COc1cccc(COC(=O)c2ccc3c(c2)NC(=O)C(C)S3)c1OC (centres undefined)	MC4R ag barr 19 | MC4R barr conf inactive | MOR-DOR barr ag inactive
CCCCCC(=O)N1C[C@@H](O)[C@H](n2cc(C3CC3)nn2)C[C@@H]1c1ccc(C)cc1	none (no result: Beta2AR agonist)
Cc1c(Cc2ccccc2)sc(NC(=O)c2ccco2)c1C(N)=O	MC4R ag barr 9.7 | MC4R barr conf inactive | MOR-DOR barr ag inactive
CC12CCC(C/C1=N\OC(=O)c1ccc(F)cc1)C2(C)C (centres undefined)	none
COc1ccc(C(=O)C(=O)N2CCN(C(=O)c3ccccc3C(F)(F)F)CC2)cc1OC	none (no result: Beta2AR agonist, MC4R ag barr, m5-HT2A agonist, MC4R antag cAMP)
O=S(=O)(Nc1ccc(-c2nc3cccnc3s2)cc1)c1cccs1	none
Cc1cccc(Nc2ncnc3onc(-c4cccc(Cl)c4)c23)c1	MC4R ag barr 11 | MC4R barr conf inactive | MOR-DOR barr ag inactive
O=C(Nc1nnc(SCc2ccc(F)cc2)s1)c1ccc2ncsc2c1	MC4R ag barr 17.5 | MC4R barr conf inactive | MOR-DOR barr ag inactive
CC1=NN(C(C#N)c2ccccc2O)C(C)(C)C1 (centres undefined)	none
COc1ccc2oc(C(=O)Nc3ccc(C)cn3)c(C)c2c1	MC4R ag barr 12.7 | MC4R barr conf inactive | MOR-DOR barr ag inactive
Fc1ccc(-n2nnnc2-c2cnc(-c3cccs3)nc2C(F)(F)F)cc1	MC4R ag barr 11.3, TAAR1 antag 78.9 | MC4R barr conf inactive | MOR-DOR barr ag inactive
CCc1ccc(Nc2nnc(SCC(=O)NC(=O)c3cccn3C)s2)cc1	MC4R ag barr 20 | MC4R barr conf inactive | MOR-DOR barr ag inactive
COc1cccc(-c2cnc3c(NC=O)cc(-c4cc(OC)c(OC)c(OC)c4)cn23)c1	MC4R ag barr 29 (no result: Beta2AR agonist) | MC4R barr conf 26 | MOR-DOR barr ag inactive
Cc1nc2ccc(C(=O)NCCCn3ccnc3)cn2c1N(C)CC1CCCCC1	none (no result: Beta2AR agonist)

Bioassay records: PubChem BioAssay, several laboratories
